# Key:
# Candida albicans = assay: Antifungal activity against Candida albicans ATCC 10231 after 24 hrs by resazurin assay; type: functional; conditions: ATCC 10231, 24 h, read-out: MIC100
# Method in brief: (§1)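 Broth serial dilution MIC per NCCLS, in 96-well plates with YM medium (1% maltose extract, 0.2% yeast extract, 0.4% agar). Compounds were dissolved in DMSO and diluted in medium, with amphotericin B as positive control. Incubation was at 25 °C, read at 24 h for C. albicans and 48 h for C. neoformans. Read-outs were visual, OD and PrestoBlue resazurin. MIC is the lowest concentration giving 100% inhibition versus untreated growth.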
# MDA-MB-453 = assay: Cytotoxicity against human MDA-MB-453 cells by Celltiter-Glo assay; type: functional, cell-based
# MDA-MB-231 = assay: Cytotoxicity against human MDA-MB-231 cells by Celltiter-Glo assay; type: functional, cell-based
# Method in brief: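 Viability was measured with CellTiter-Glo reagent added 1:1 to well medium. Plates were kept foil-covered and shaken 2 min at room temperature, paused 2 min, then shaken another 2 min. Luminescence was read on a plate reader.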
# Cryptococcus neoformans = assay: Antifungal activity against Cryptococcus neoformans H99 after 48 hrs by resazurin assay; type: functional; conditions: var grubii H99 , read-out: MIC100; method in brief: as §1
SMILES,MIC (Candida albicans) [µg/mL],MIC (Cryptococcus neoformans) [µg/mL],IC50 (MDA-MB-453) [µM],IC50 (MDA-MB-231) [µM]
COc1cc(O)c2c3c(c(O)cc(C)c13)C1=C(C)C(=O)CC1(O)C2=O (configuration not stated),51.2,25.6,> 20,> 20
COc1cc(O)c2c3c(c(O)cc(C)c13)C(=O)C(O)(CC(C)=O)C2=O (configuration not stated),51.2,51.2,> 20,> 20
C[C@@H]1[C@H](O)[C@@H](C)/C=C/C=C/C=C/C=C/C=C/C=C/C=C/[C@H](O[C@@H]2O[C@H](C)[C@@H](O)[C@H](N)[C@@H]2O)C[C@@H]2O[C@](O)(C[C@@H](O)C[C@@H](O)[C@H](O)CC[C@@H](O)C[C@@H](O)CC(=O)O[C@H]1C)C[C@H](O)[C@H]2C(=O)O [AMPHOTERICIN B],0.8,0.8,–,–

# Continued, in another order:
MIC (Candida albicans) [µg/mL],MIC (Cryptococcus neoformans) [µg/mL],SMILES,IC50 (MDA-MB-453) [µM],IC50 (MDA-MB-231) [µM]
6.4,6.4,CCC(=O)C(C)C1(O)C(=O)c2c(O)cc(C)c3c(OC)cc(O)c(c23)C1=O (configuration not stated),> 20,> 20
25.6,12.8,CCC(=O)CC1(O)C(=O)c2c(O)cc(C)c3c(OC)cc(O)c(c23)C1=O (configuration not stated),> 20,> 20
3.2,3.2,COc1cc(O)c2c3c(c(O)cc(C)c13)C(=O)C(O)(C(C)C(C)=O)C2=O (configuration not stated),> 20,> 20

# From ChEMBL document CHEMBL4190231, “Anti-Cryptococcus Phenalenones and Cyclic Tetrapeptides from Auxarthron pseudauxarthron” (J Nat Prod, 2017)
